Source: PubChem BioAssay
Pf Dd2 inh: P. falciparum Dd2 growth inhibitors, primary screen, SYBR Green fluorescence, single dose replicates | activity change, % at 10 µM | 72 h; hits give low values | AID 1159554, 2015 | 94,000 tested, 2.3% active; in the data active = activity change below about -80%
KDM4C inh: inhibitors of GASC-1 (KDM4C) histone demethylase, primary screen, biochemical, single concentration HTS; Lysine-specific demethylase 4C (Homo sapiens), Q9H3R0; inhibition, % at 12.5 µM; 96,000 tested, 0.15% active; GST-KDM4C 2-372, H3K9me3 peptide, LANCE TR-FRET;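 active = mean replicate inhibition above about 25%, with at least 55% of replicates also reaching it, limit read from the data, passing the limit was not always enough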
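System: N-terminal GST-fused human GASC-1 (KDM4C) fragment, residues 2-372; amount: enzyme final amount 10 nM; incubation: reaction 30 min RT, detection step 1 h RT; medium: HEPES buffer, pH 7.5, plus ascorbate; technique: LANCE TR-FRET, Eu antibody, ULight-streptavidin, EDTA, ex 340 nm, em 618/671 nm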
T cruzi growth: T. cruzi intracellular proliferation inhibitors, primary screen, cell-based, beta-gal Tulahuen parasites, NIH3T3 host, luminescence | AID 624255, 2012 | inhibition, % at 8.34 µM | T. cruzi beta-gal in NIH3T3, GalScreen luminescence, 90 h | 77,000 tested, 5.9% active;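 active = mean inhibition above about 93%, with at least 55% of replicates each passing it, limit read from the data, passing the limit was not always enough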
IDH1 R132H inh: inhibitors of IDH1 R132H reductase, primary screen, biochemical, plate reader, single point; inhibition, % at 10 µM; 70,000 tested, 0.18% active; Isocitrate dehydrogenase [NADP] cytoplasmic (Homo sapiens), O75874; diaphorase/resazurin fluorescence, 60 min; in the data active = inhibition above about 34%;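 note: 0% = DMSO and 100% = no enzyme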
Target sequence (O75874 whole entry R132H): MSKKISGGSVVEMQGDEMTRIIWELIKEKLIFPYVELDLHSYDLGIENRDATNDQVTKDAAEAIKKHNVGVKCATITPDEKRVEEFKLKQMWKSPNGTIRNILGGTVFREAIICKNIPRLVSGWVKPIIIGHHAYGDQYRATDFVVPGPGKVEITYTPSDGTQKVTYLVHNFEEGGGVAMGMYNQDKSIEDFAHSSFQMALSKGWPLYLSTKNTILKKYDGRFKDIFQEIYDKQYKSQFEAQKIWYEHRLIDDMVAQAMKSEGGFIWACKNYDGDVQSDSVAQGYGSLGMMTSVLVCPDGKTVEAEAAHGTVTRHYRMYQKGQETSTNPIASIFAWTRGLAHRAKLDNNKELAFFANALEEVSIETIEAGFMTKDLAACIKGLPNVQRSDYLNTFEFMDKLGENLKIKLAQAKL
* hit, by the source's call; ? = inconclusive; . = no result shown; ! = not confirmed by another sample. Rows were chosen to be rich in hits. Some 5.9% of all compounds tested hit in one or more screens of this group.

SMILES | Pf Dd2 inh | KDM4C inh | T cruzi growth | IDH1 R132H inh
COC(=O)c1ccccc1NC(=O)Cn1nc(C(F)(F)F)c2c1CCCCC2 | . | . | . | -0.8
CCCNC(=O)C[C@@H]1C[C@H]2c3cc(N(C)C)ccc3O[C@H]2[C@@H](CO)O1 | 9.8 | 27.8* | 28.2 | -2.7
CCCN(C)C[C@H]1Oc2cc(C#CC3CCCC3)ccc2S(=O)(=O)N([C@H](C)CO)C[C@H]1C | -83.6* | 3.7 | 75.2 | 0.2
CC(C)(C)C1CCc2c(sc(NC(=O)CN3CCOCC3)c2C#N)C1 (stereo not given) | . | . | . | -0.1
CC1=CC(O)C2/C=C/CCC3OC3(C)C(O)CC(=O)C23C(=O)NC(CC(C)C)C13 (stereo not given) | . | . | . | -0.1
CCCN(C)C[C@H]1OCCCC[C@@H](C)Oc2ccc(NS(=O)(=O)c3ccc(Cl)cc3)cc2C(=O)N([C@@H](C)CO)C[C@H]1C | -85.9* | 1.0 | 33.0 | 2.9
CCCC#Cc1ccc2c(c1)O[C@H](CN(C)C)[C@@H](C)CN([C@@H](C)CO)S2(=O)=O | -37.8 | 0.1 | 94.6 | -0.7
C[C@H](CO)N1C[C@H](C)[C@H](CN(C)Cc2ccc(C(=O)Nc3ccccc3N)cc2)Oc2c(NS(=O)(=O)c3ccccc3)cccc2C1=O | -85.7* | -0.8 | . | 0.8
C[C@@H]1CN([C@@H](C)CO)S(=O)(=O)c2ccc(-c3cncnc3)cc2O[C@H]1CN(C)Cc1ccncc1 | -14.2 | 0.2 | 72.2 | 6.7
C[C@H]1CCCCO[C@@H](CN(C)Cc2ccc3c(c2)OCO3)[C@@H](C)CN([C@@H](C)CO)C(=O)c2cc(NC(=O)Nc3ccccc3)ccc2O1 | -82.4* | 0.8 | 94.2 | .
Cc1ccccc1S(=O)(=O)N1CCCCN2[C@H](CO)[C@H](c3ccc(-c4cccc(F)c4)cc3)[C@H]2C1 | -72.7 | -1.0 | 71.2 | .
C[C@H](CO)N1C[C@H](C)[C@@H](CN(C)Cc2ccc(C(=O)Nc3ccccc3N)cc2)Oc2ccc(NC(=O)C3CCCCC3)cc2CC1=O | -84.9* | 1.3 | 89.1 | 0.8
Cc1noc(C)c1S(=O)(=O)Nc1ccc2c(c1)C(=O)N([C@H](C)CO)C[C@H](C)[C@@H](CN(C)Cc1ccc(C(=O)Nc3ccccc3N)cc1)OCCCC[C@@H](C)O2 | ? | 1.3 | . | .
CN(C)C(=O)c1ccc(-c2ccc3c(c2)[C@H]2[C@H](CCN2C(=O)Cc2ccccn2)[C@H](CO)N3C)cc1 | -30.2 | -1.1 | 90.2 | .
COc1ccccc1CNC(=O)C[C@H]1C[C@H]2c3cc(NC(=O)Cc4ccncc4)ccc3O[C@H]2[C@@H](CO)O1 | -81.9* | -0.8 | -26.6 | -0.2
C[C@@H]1CCCCO[C@@H](CN(C)S(=O)(=O)c2ccc(F)cc2)[C@H](C)CN([C@H](C)CO)C(=O)c2cc(NS(=O)(=O)c3cccs3)ccc2O1 | -47.5 | 2.9 | 55.7 | .
Cc1ccc(S(=O)(=O)Nc2ccc3c(c2)C(=O)N([C@H](C)CO)C[C@@H](C)[C@@H](CN(C)S(=O)(=O)c2ccc(F)cc2)OCCCC[C@@H](C)O3)cc1 | -67.2 | -0.2 | . | .
O=C(Nc1ccc(C(F)(F)F)cc1)N1C[C@@H]2N[C@H](C1)C2c1ccc(-c2cccnc2)cc1 (stereo not given in full) | -90.9*! | 0.0 | . | .
Cc1nc(SCCC(=O)Nc2ccccc2C#N)nc2cc3c(cc12)CCC3 | . | . | . | -0.3
COc1ccc(OC)c(NC(=O)COc2cc(C)c(Br)c(C)c2)c1 | . | . | . | 0.0
COc1ccccc1CN1C[C@@H]2N[C@H](C1)C2c1ccc(-c2ccc(C#N)cc2)cc1 (stereo not given in full) | -82.4*! | -0.3 | . | .
C[C@@H]1CN([C@@H](C)CO)C(=O)c2cccc(NC(=O)C3CC3)c2O[C@@H]1CN(C)C(=O)Nc1ccc2c(c1)OCO2 | -83.1* | -2.9 | 18.9 | -1.3
O=C(O)CCN1C(=O)c2cccc3c([N+](=O)[O-])ccc(c23)C1=O | . | . | . | -0.1
CCc1ccc(NC(=O)Cn2c(-c3nonc3N)nc3ccccc32)cc1 | . | . | . | -0.1
C[C@@H]1CN([C@@H](C)CO)C(=O)c2cccc(NS(=O)(=O)c3ccc(F)cc3)c2O[C@@H]1CN(C)Cc1ccc(C(=O)Nc2ccccc2N)cc1 | -89.7* | 1.3 | 79.0 | .
SMILES | Pf Dd2 inh | KDM4C inh | T cruzi growth | IDH1 R132H inh
CC(/C=C/C(=O)NO)=C\c1ccccc1OC[C@@H]1[C@H]2C[C@H]3c4[nH]c5ccccc5c4CCN3C[C@@H]2CC[C@@H]1O | . | . | . | 73.9*
C[C@H](CO)N1C[C@H](C)[C@@H](CN(C)Cc2ccccc2)Oc2ccc(NC(=O)Nc3ccc(C(F)(F)F)cc3)cc2C1=O | -20.4 | 0.8 | 29.7 | 3.2
O=C(C1c2ccccc2C(=O)N2CCc3ccccc3C12)N1CCCC1 (stereo not given) | . | . | . | 1.2
Cc1ccc(S(=O)(=O)Nc2cccc3c2O[C@H](CN(C)Cc2ccc(C(=O)Nc4ccccc4N)cc2)[C@H](C)CN([C@H](C)CO)C3=O)cc1 | -85.1* | 2.5 | 50.3 | .
C[C@@H]1CCCCO[C@H](CN(C)Cc2ccc(C(F)(F)F)cc2)[C@@H](C)CN([C@H](C)CO)C(=O)c2cc(NC(=O)CCCCCC(=O)Nc3ccccc3N)ccc2O1 | -92.5* | 0.5 | . | .
CSc1cccc(NC(=O)CN(C)S(=O)(=O)c2ccc3ccccc3c2)c1 | . | . | . | -0.4
C[C@@H]1CN([C@H](C)CO)C(=O)c2cc(C#CCc3ccccc3)cnc2O[C@H]1CN(C)C(=O)C1CCC1 | -87.3* | 0.7 | 67.1 | 2.3
C[C@@H]1[C@H]2[C@H](O[C@@H]3O[C@H](CO)[C@@H](O)[C@H](O)[C@H]3O)OC=C(C(=O)O)[C@H]2C[C@@H]1OC(=O)/C=C/c1ccc(O)cc1 | . | . | . | -0.9
C[C@@H]1CN([C@@H](C)CO)S(=O)(=O)c2ccc(Br)cc2O[C@H]1CN(C)Cc1ccccc1F | -16.1 | -2.8 | . | .
C[C@@H]1CN([C@H](C)CO)C(=O)c2cc(NC(=O)Nc3ccccc3)ccc2O[C@@H](C)CCCCO[C@@H]1CN(C)Cc1ccc(Cl)c(Cl)c1 | -85.1* | -0.2 | 70.0 | .
COc1ccc(-c2ccc([C@@H]3[C@H](C#N)N(C(=O)c4cccnc4)[C@H]3CO)cc2)cc1 | 10.2 | -0.9 | 16.9 | .
CS(=O)(=O)N(CC(=O)Nc1ccccc1C(=O)N1CCOCC1)c1cccc(Cl)c1Cl | . | . | . | 0.1
C[C@@H]1CN([C@@H](C)CO)C(=O)c2ccccc2-c2ccccc2CO[C@@H]1CN(C)Cc1cccc(C(F)(F)F)c1 | -82.1* | -0.2 | . | .
Oc1c(C(Nc2ccccn2)c2cccc(F)c2)cc(Cl)c2cccnc12 (stereo not given) | . | . | . | -0.8
C[C@H](O)C#Cc1ccc2c(c1)O[C@@H](CN(C)Cc1ccccn1)[C@H](C)CN([C@@H](C)CO)S2(=O)=O | -19.4 | 3.2 | 5.2 | .
COc1ccc(CN2CC3(CN(C(=O)c4ccccc4)C3)c3c([nH]c4cc(OC)ccc34)[C@@H]2CO)cc1 | -47.8 | -1.0 | . | .
Cc1nc(-c2ccccc2)sc1C(=O)C1C(=O)C(=O)N(CCN(C)C)C1c1cccc([N+](=O)[O-])c1 (stereo not given) | . | . | . | -0.2
COc1cc(CN2C[C@@H]3N[C@H](C2)C3c2ccc(-c3ccncc3)cc2)cc(OC)c1 (stereo not given in full) | -80.9* | 0.0 | . | .
COC(=O)C[C@@H]1C[C@@H]2c3cc(N(C)C)ccc3O[C@@H]2[C@H](CO)O1 | -1.3 | . | 90.8 | -2.7
N#C[C@@H]1[C@H](c2ccc(-c3cccc(F)c3)cc2)[C@@H](CO)N1C(=O)NC1CCCC1 | -86.6* | -1.9 | 77.5 | .
